According to ChEMBL document CHEMBL1152488, “Synthesis and evaluation of pyrido[1,2-a]pyrimidines as inhibitors of nitric oxide synthases” (Eur J Med Chem, 2009):

Experiments:
[1] = molecular target: T1, Nitric oxide synthase 3 (Homo sapiens) (UniProt P29474); experiment: Inhibition of human eNOS assessed as residual activity at 100 uM by Griess assay relative to control
T1 sequence (whole entry): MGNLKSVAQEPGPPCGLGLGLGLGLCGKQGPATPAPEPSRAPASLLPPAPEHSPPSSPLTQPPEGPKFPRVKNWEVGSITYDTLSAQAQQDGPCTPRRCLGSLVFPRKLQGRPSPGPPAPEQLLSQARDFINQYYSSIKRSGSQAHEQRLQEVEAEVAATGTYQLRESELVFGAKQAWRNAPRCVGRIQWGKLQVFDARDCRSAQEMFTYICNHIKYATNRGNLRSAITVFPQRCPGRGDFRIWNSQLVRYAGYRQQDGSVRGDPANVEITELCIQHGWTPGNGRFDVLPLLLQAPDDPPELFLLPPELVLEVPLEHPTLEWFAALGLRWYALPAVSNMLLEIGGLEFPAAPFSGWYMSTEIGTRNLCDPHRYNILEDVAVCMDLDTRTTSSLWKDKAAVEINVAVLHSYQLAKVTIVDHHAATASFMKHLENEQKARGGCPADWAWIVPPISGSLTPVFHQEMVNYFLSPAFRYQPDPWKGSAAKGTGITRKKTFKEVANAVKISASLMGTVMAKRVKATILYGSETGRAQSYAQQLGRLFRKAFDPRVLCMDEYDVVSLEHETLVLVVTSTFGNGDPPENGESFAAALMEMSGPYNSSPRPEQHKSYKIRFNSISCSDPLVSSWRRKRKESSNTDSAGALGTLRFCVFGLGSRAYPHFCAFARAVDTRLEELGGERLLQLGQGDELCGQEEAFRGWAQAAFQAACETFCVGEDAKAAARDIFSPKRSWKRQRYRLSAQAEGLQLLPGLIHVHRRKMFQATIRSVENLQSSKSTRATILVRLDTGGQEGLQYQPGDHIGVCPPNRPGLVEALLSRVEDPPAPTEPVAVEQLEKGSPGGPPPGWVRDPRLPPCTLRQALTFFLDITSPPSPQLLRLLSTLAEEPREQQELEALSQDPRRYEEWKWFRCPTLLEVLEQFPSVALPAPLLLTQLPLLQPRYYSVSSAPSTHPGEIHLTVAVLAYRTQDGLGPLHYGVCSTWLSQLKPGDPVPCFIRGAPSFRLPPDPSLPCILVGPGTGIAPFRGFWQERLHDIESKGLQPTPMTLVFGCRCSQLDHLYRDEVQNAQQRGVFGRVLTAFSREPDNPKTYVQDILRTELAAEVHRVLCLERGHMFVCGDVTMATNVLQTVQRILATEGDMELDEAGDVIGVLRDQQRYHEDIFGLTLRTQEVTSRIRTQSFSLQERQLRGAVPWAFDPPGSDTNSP
In short: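 Human eNOS expressed in Pichia pastoris. Incubated 20 min at 37 °C in triethanolamine pH 7.5 with 0.5 mM Ca2+, CaM, H4B 10 µM, FAD/FMN 5 µM, NADPH 0.5 mM, L-arginine 1 mM and compound at 100 µM final. Nitrite read by Griess (543 nm) after LDH/pyruvate NADPH removal; % of 1% DMSO control from 5 experiments.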

[2] = molecular target: Nitric oxide synthase, inducible (Homo sapiens) (UniProt P35228); experiment: Inhibition of human iNOS expressed in insect Sf9 cells assessed as residual activity at 100 uM by Griess assay relative to control
In short: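 Human iNOS made in Sf9 cells, incubated at 37 °C for 20 min in 50 mM triethanolamine pH 7.5 with 1 mM Mg2+, FAD/FMN 5 µM each, 0.5 mM NADPH, 10 µM H4B, CaM and 1 mM L-arginine. Compound 100 µM final. NADPH cleared with lactate dehydrogenase/pyruvate before Griess reaction (543 nm). Residual activity relative to 1% DMSO control; mean of 5 experiments.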

[3] = molecular target: T2, Nitric oxide synthase, inducible (Mus musculus) (UniProt P29477); experiment: Inhibition of mouse iNOS expressed in insect Sf9 cells assessed as residual activity at 100 uM by Griess assay relative to control
T2 sequence (whole entry): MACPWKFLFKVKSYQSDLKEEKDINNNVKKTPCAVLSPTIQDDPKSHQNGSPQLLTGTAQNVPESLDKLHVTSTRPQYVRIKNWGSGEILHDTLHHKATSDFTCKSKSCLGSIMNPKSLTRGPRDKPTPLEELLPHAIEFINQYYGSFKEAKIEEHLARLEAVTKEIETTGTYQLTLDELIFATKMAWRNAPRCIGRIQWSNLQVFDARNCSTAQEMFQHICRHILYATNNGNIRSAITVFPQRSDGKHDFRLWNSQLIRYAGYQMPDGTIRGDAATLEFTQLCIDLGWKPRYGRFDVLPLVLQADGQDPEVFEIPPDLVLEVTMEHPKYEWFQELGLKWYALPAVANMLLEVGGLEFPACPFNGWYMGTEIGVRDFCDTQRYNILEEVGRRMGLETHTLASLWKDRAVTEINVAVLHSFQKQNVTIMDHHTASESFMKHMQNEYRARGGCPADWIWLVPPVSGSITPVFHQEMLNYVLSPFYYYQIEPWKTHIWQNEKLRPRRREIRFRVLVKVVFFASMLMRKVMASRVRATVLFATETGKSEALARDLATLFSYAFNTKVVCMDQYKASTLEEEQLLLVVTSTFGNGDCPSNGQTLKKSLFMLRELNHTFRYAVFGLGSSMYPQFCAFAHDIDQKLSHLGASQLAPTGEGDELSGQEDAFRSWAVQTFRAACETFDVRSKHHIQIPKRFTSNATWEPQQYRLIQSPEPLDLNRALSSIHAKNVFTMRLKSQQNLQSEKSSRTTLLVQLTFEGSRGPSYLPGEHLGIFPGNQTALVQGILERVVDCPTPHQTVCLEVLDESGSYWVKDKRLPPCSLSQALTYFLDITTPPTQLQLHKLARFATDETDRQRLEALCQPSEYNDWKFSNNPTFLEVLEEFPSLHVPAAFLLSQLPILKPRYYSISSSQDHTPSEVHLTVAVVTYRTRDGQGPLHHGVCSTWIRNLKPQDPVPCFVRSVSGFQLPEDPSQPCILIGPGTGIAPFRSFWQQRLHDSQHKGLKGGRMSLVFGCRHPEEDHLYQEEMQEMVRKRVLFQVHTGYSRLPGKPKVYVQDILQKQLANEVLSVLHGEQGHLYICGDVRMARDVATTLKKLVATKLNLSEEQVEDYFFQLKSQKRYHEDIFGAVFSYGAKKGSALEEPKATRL
In short: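 Murine iNOS produced in Sf9 insect cells. Buffer: 50 mM triethanolamine pH 7.5, 1 mM CHAPS, 10 mM 2-mercaptoethanol, 0.5 mM EDTA. Additions: 1 mM Mg2+, 5 µM FAD, 5 µM FMN, 0.5 mM NADPH, 10 µM H4B, 10 µg/ml CaM, 1 mM L-arginine. Compound at 100 µM final, 37 °C for 20 min. NADPH removed with LDH/pyruvate, then Griess read at 543 nm. Values are % of 1% DMSO control, 5 experiments.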

[4] = molecular target: T3, Nitric oxide synthase 3 (Bos taurus) (UniProt P29473); experiment: Inhibition of bovine eNOS expressed in insect Sf9 cells assessed as residual activity at 100 uM by Griess assay relative to control
T3 sequence (whole entry): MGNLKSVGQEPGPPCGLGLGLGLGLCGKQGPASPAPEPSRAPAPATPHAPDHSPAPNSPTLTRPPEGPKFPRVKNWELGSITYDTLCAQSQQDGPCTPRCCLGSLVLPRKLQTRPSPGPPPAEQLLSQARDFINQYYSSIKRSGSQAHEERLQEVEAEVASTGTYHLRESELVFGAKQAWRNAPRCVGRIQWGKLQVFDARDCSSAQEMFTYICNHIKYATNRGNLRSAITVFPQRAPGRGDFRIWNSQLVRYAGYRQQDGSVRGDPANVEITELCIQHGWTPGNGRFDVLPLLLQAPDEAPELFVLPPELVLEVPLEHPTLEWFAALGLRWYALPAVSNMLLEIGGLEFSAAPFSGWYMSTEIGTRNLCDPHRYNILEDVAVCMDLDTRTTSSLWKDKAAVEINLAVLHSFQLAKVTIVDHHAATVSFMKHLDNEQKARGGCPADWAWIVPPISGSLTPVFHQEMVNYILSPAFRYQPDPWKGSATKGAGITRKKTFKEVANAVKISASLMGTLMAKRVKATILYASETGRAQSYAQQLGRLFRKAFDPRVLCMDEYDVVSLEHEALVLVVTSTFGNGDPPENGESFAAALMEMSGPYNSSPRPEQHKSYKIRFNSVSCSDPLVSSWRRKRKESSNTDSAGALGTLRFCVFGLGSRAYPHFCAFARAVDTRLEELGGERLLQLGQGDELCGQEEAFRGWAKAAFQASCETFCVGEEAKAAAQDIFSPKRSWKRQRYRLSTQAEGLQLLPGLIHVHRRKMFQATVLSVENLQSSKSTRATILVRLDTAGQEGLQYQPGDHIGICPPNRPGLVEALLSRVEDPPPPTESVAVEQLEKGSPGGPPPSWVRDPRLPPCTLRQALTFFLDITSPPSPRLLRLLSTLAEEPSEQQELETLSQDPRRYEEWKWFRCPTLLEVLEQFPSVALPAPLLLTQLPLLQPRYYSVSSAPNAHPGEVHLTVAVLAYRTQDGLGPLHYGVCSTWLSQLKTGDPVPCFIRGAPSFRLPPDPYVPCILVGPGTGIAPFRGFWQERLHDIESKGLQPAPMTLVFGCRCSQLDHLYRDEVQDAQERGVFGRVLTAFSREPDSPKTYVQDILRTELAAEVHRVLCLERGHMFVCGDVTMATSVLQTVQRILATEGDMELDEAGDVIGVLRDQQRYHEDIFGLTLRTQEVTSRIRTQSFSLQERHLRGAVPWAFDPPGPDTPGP
In short: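 Bovine eNOS from Sf9 cells. Reaction: triethanolamine buffer pH 7.5, 0.5 mM Ca2+, 10 µg/ml CaM, 10 µM H4B, FAD, FMN, 0.5 mM NADPH, 1 mM L-arginine, with 100 µM compound, 20 min at 37 °C. After NADPH removal by LDH/pyruvate, nitrite measured by Griess at 543 nm. Expressed as % residual activity versus 1% DMSO control, 5 experiments.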

[5] = Lipophilicity, log D at pH 7.4 by HPLC method; details: buffer

Sequence of Nitric oxide synthase, inducible (Homo sapiens) (P35228 whole entry): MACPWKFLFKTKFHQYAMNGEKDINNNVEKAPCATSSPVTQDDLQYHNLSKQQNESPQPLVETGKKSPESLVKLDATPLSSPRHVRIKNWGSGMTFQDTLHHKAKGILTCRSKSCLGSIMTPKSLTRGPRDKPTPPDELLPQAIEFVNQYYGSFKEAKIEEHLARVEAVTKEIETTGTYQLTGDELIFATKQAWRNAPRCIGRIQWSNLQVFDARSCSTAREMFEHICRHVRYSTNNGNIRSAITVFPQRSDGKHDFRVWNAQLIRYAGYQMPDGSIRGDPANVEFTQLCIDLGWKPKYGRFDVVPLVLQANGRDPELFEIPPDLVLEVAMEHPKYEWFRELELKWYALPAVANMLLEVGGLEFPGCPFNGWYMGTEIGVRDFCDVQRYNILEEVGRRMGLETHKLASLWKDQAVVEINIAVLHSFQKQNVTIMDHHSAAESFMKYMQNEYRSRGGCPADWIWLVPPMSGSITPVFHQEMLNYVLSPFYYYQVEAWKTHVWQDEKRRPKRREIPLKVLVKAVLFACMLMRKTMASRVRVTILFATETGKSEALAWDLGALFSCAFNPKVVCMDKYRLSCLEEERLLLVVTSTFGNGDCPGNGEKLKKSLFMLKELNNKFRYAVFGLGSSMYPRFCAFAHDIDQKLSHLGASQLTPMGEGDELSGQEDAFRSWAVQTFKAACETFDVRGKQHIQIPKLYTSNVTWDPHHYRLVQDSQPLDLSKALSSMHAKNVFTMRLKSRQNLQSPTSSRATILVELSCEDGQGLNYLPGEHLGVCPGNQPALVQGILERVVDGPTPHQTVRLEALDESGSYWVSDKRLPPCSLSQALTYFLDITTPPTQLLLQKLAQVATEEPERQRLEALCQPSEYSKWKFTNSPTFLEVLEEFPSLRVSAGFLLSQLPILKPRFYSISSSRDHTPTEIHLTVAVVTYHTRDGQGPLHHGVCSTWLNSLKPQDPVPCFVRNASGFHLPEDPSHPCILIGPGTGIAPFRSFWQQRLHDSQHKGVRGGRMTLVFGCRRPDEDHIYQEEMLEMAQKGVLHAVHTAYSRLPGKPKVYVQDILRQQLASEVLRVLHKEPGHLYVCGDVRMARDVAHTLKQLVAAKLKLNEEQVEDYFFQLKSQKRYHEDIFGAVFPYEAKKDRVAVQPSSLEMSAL

Row | Compound | Activity [1] [%] | Activity [2] [%] | Activity [3] [%] | Activity [4] [%] | logD [5]
1 | COc1ccc(COc2ccc(C(=O)C3CN=C4C=C(C)C=CN4C3)cc2)cc1 (stereo not drawn) | 46 | 101 | – | – | –
2 | COc1ccc(C(=O)C2CN=C3C=CC=CN3C2)cc1 (stereo not drawn) | – | – | 100 | 90 | 1.5
3 | CC1=CC2=NCC(C(=O)c3ccc(C4CCCCC4)cc3)CN2C=C1 (stereo not drawn) | 42 | 70 | – | – | –
4 | CCOc1ccc(C(=O)C2CN=C3C=C(C)C=CN3C2)cc1 (stereo not drawn) | – | – | 97 | 87 | –
5 | COc1cc(C(=O)C2CN=C3C=CC=CN3C2)cc(OC)c1OC (stereo not drawn) | – | – | 105 | 86 | –
6 | COc1ccc(C(=O)C2CN=C3C=CC=CN3C2)cc1OC (stereo not drawn) | – | – | 123 | 91 | 1.4
7 | Cc1cccc(N)n1 | 83 | 47 | – | – | –
8 | CC1=CC=CC2=NCC(C(=O)c3ccccc3)CN12 (stereo not drawn) | – | – | 104 | 93 | 1.5
9 | CC1=CC2=NCC(C(=O)c3ccc(C(=O)O)cc3)CN2C=C1 (stereo not drawn) | 94 | 93 | – | – | –
10 | O=C(c1ccc(F)cc1)C1CN=C2C=CC=CN2C1 (stereo not drawn) | 79 | 67 | – | – | –
11 | CC1=CC=CN2CC(C(=O)c3ccccc3)CN=C12 (stereo not drawn) | – | – | 103 | 92 | –
12 | COc1ccc2cc(C(=O)C3CN=C4C=C(C)C=C(C)N4C3)ccc2c1 (stereo not drawn) | 121 | 95 | – | – | 1.9
13 | Cc1ccnc(N)c1 | 50 | 29 | – | – | –
14 | CC1=CC2=NCC(C(=O)c3ccc(O)cc3)CN2C=C1 (stereo not drawn) | 46 | 30 | – | – | –
15 | CC1=CC=CC2=NCC(C(=O)c3ccc4cc(C)ccc4c3)CN12 (stereo not drawn) | 75 | 88 | – | – | 2.1
16 | CC1=CC2=NCC(C(=O)c3ccc(-c4ccc(C(=O)O)cc4)cc3)CN2C=C1 (stereo not drawn) | 91 | 98 | – | – | –
17 | CC1=CC=CC2=NCC(C(=O)c3ccc(-c4ccccc4)cc3)CN12 (stereo not drawn) | 20 | 86 | – | – | 2.1
18 | CC1=CC=CN2CC(C(=O)c3ccc(C)cc3)CN=C12 (stereo not drawn) | – | – | 100 | 93 | 1.6
19 | Cc1cc(C)nc(N)c1 | 12 | 7 | – | – | –
20 | Nc1ccccn1 | 94 | 95 | – | – | –
21 | CC1=CC2=NCC(C(=O)c3ccc(OCc4ccccc4)cc3)CN2C=C1 (stereo not drawn) | 75 | 73 | – | – | –
22 | COc1ccc2cc(C(=O)C3CN=C4C=CC=C(C)N4C3)ccc2c1 (stereo not drawn) | 6 | 80 | – | – | 1.9
23 | CC1=CC2=NCC(C(=O)c3ccc(C#N)cc3)CN2C=C1 (stereo not drawn) | 75 | 54 | – | – | –
24 | CC1=CC2=NCC(C(=O)c3ccc(-c4ccc(O)cc4)cc3)CN2C=C1 (stereo not drawn) | 86 | 96 | – | – | –
25 | CC1=CC2=NCC(C(=O)c3ccc(-c4ccc(F)cc4)cc3)CN2C=C1 (stereo not drawn) | 46 | 85 | – | – | –
